ChEMBL document CHEMBL4680123, “Synthesis of novel 3-halo-3-nitroflavanones and their activities as DNA methyltransferase inhibitors in cancer cells” (Eur J Med Chem, 2020)
Activity calls are given as the source filed them. No cut-off for these calls is given here.

Biological target: DNA (cytosine-5)-methyltransferase 3A (Homo sapiens) (UniProt Q9Y6K1)
Assay: Inhibition of human DNMT3A catalytic domain expressed in Escherichia coli Rosetta-gamiTM 2(DE3) pLysS competent cells using biotinylated 6-FAM double strand DNA comprising unique CpG site […] incubated for 1 hrs by fluorescence based assay
Settings: not given

Sequence of DNA (cytosine-5)-methyltransferase 3A (Homo sapiens) (Q9Y6K1 whole entry, looked up, the tested form may be a part): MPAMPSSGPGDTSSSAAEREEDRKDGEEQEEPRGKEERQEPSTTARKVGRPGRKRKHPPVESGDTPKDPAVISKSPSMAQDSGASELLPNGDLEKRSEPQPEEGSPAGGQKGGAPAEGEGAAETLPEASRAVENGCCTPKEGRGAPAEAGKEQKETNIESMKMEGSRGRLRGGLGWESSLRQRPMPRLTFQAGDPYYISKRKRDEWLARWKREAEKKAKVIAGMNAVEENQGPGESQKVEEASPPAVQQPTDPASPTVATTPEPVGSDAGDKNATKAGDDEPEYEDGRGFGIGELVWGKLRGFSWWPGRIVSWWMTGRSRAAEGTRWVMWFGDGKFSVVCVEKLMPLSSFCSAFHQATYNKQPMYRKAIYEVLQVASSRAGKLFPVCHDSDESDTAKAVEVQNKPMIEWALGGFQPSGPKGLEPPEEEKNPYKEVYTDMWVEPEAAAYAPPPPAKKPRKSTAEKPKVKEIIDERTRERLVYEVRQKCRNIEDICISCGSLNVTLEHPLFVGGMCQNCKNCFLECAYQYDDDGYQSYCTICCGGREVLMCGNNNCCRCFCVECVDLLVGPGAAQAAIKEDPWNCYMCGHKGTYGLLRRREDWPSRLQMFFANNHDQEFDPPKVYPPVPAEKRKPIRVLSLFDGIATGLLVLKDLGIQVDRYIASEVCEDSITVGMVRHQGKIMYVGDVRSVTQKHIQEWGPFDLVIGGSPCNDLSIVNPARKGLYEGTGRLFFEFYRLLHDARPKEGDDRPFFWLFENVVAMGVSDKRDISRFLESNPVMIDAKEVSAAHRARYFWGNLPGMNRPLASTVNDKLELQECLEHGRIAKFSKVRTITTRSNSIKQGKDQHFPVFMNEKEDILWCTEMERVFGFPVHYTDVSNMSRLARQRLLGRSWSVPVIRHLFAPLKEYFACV

Compound | EC50
O=C1c2ccccc2OC(c2ccccc2[N+](=O)[O-])C1[N+](=O)[O-] (stereo not given) | Not Active
COc1ccc([N+](=O)[O-])c(C2Oc3ccccc3C(=O)C2[N+](=O)[O-])c1 (stereo not given) | Not Active
O=C1c2ccccc2OC(c2ccccc2)C1[N+](=O)[O-] (trans isomer) | Not Active

Same assay, conditions: read-out: EC50

Compound | EC50
COc1ccc([N+](=O)[O-])c(C2Oc3ccccc3C(=O)C2(Cl)[N+](=O)[O-])c1 (stereo not given) | 4.4 µM
CC1([N+](=O)[O-])C(=O)c2ccccc2OC1c1ccccc1[N+](=O)[O-] (stereo not given) | > 40 µM
O=C1c2ccccc2OC(c2ccccc2[N+](=O)[O-])C1(Cl)[N+](=O)[O-] (stereo not given) | 4.4 µM
O=C1c2ccccc2OC(c2ccccc2)C1(Br)[N+](=O)[O-] (stereo not given) | 6.7 µM
O=C1c2ccccc2O[C@H](c2ccccc2F)[C@@]1(Br)[N+](=O)[O-] (racemic) | 5.7 µM
COc1ccc([N+](=O)[O-])c([C@H]2Oc3ccccc3C(=O)[C@]2(Br)[N+](=O)[O-])c1 (racemic) | 5.3 µM
O=C1c2ccccc2OC(c2ccccc2[N+](=O)[O-])C1(I)[N+](=O)[O-] (racemic) | 2.8 µM
COc1ccc([N+](=O)[O-])c([C@H]2Oc3ccccc3C(=O)[C@@]2(Br)[N+](=O)[O-])c1 (racemic) | 4.7 µM
O=C1c2ccccc2O[C@H](c2ccccc2[N+](=O)[O-])[C@@]1(Br)[N+](=O)[O-] (racemic) | 3.2 µM
COc1ccc([N+](=O)[O-])c([C@H]2Oc3ccccc3C(=O)[C@]2(I)[N+](=O)[O-])c1 (racemic) | 2 µM
O=C1c2ccccc2O[C@H](c2ccccc2[N+](=O)[O-])[C@]1(Br)[N+](=O)[O-] (racemic) | 5.1 µM

Tested on: KG-1
Assay: Cytotoxicity against human KG-1 cells assessed as reduction in cell viability measured after 72 hrs by APTlite one step luminescence assay
Assay type: functional, cell-based
Settings: KG-1, 72 h

Compound | EC50
COc1ccc([N+](=O)[O-])c([C@H]2Oc3ccccc3C(=O)[C@]2(Br)[N+](=O)[O-])c1 (racemic) | 12.9 µM
COc1ccc([N+](=O)[O-])c([C@H]2Oc3ccccc3C(=O)[C@@]2(Br)[N+](=O)[O-])c1 (racemic) | 18.6 µM
O=C1c2ccccc2O[C@H](c2ccccc2[N+](=O)[O-])[C@@]1(Br)[N+](=O)[O-] (racemic) | 13 µM
O=C1c2ccccc2O[C@H](c2ccccc2[N+](=O)[O-])[C@]1(Br)[N+](=O)[O-] (racemic) | 5.3 µM

Biological target: DNA (cytosine-5)-methyltransferase 3A (Homo sapiens) (UniProt Q9Y6K1)
Assay: Inhibition of human DNMT3A catalytic domain expressed in Escherichia coli Rosetta-gamiTM 2(DE3) pLysS competent cells using biotinylated 6-FAM double strand DNA comprising unique CpG site […] at 32 uM incubated for 1 hrs by fluorescence based assay
Settings: not given

Compound | inhibition
O=C1c2ccccc2OC(c2ccccc2[N+](=O)[O-])C1[N+](=O)[O-] (stereo not given) | 0%
COc1ccc([N+](=O)[O-])c(C2Oc3ccccc3C(=O)C2[N+](=O)[O-])c1 (stereo not given) | 0%
O=C1c2ccccc2OC(c2ccccc2)C1[N+](=O)[O-] (trans isomer) | 0%

Tested on: not listed separately
Assay: Chemical stability of compound in DNMT3A-c enzyme buffer assessed as half life at 1 mM by HPLC analysis
Assay type: physicochemical
Settings: not given
In short: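 Followed over 15 h by reverse-phase HPLC (H2O/acetonitrile gradient with 0.1% formic acid), detection at 250 nm. Remaining compound taken from HPLC peak area. Mean of at least two experiments.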

Compound | half-life at 1000 µM
COc1ccc([N+](=O)[O-])c(C2Oc3ccccc3C(=O)C2(Cl)[N+](=O)[O-])c1 (stereo not given) | 3.4 h
O=C1c2ccccc2OC(c2ccccc2[N+](=O)[O-])C1(Cl)[N+](=O)[O-] (stereo not given) | 1 h
COc1ccc([N+](=O)[O-])c([C@H]2Oc3ccccc3C(=O)[C@]2(Br)[N+](=O)[O-])c1 (racemic) | 7 h
O=C1c2ccccc2OC(c2ccccc2[N+](=O)[O-])C1(I)[N+](=O)[O-] (racemic) | > 15 h
O=C1c2ccccc2O[C@H](c2ccccc2[N+](=O)[O-])[C@@]1(Br)[N+](=O)[O-] (racemic) | 1.7 h
COc1ccc([N+](=O)[O-])c([C@H]2Oc3ccccc3C(=O)[C@]2(I)[N+](=O)[O-])c1 (racemic) | > 15 h
O=C1c2ccccc2O[C@H](c2ccccc2[N+](=O)[O-])[C@]1(Br)[N+](=O)[O-] (racemic) | 0.7 h

Tested on: HCT-116
Assay: Cytotoxicity against human HCT-116 cells assessed as reduction in cell viability measured after 72 hrs by APTlite one step luminescence assay
Assay type: functional, cell-based
Settings: HCT-116, 72 h
In short: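 KG-1 cells were seeded at 2x10^4 cells/ml in RPMI-1640 with 15% FCS, and HCT116 cells at 1.5x10^4 cells/ml in MEM with HEPES, L-glutamine and 10% FCS, at 37 °C, 5% CO2. Compound was given at 3.2x10-9 to 1x10-5 M on day 0 and again on days 2 and 3. ATP-luminescence read-out on day 4. EC50 is the concentration giving 50% viability loss versus untreated cells. Mean of at least two independent experiments run in duplicate.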

Compound | EC50
COc1ccc([N+](=O)[O-])c([C@H]2Oc3ccccc3C(=O)[C@]2(Br)[N+](=O)[O-])c1 (racemic) | 8.1 µM
O=C1c2ccccc2O[C@H](c2ccccc2[N+](=O)[O-])[C@@]1(Br)[N+](=O)[O-] (racemic) | 10.7 µM
O=C1c2ccccc2O[C@H](c2ccccc2[N+](=O)[O-])[C@]1(Br)[N+](=O)[O-] (racemic) | 12.4 µM

Biological target: DNA (cytosine-5)-methyltransferase 3B (Homo sapiens) (UniProt Q9UBC3)
Assay: Inhibition of human DNMT3B in human KG-1 cells expressing cmv-firefly luciferase assessed as increase in luminescence upto 10 uM incubated for 24 hrs by luciferase reporter gene assay relative to control
Assay type: cell-based
Settings: dose microM <=10, time 24.0 hrs
In short: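 KG-1 cells stably carrying firefly luciferase (luc+) under a 50%-methylated CMV promoter, seeded at 20 000 cells/well. Treated 24 h with compound (3.2–10 µM) or DMSO. Luciferase quantified by One-Glo luminescence and expressed as fold induction over DMSO control. Mean of three experiments with standard error.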

Compound | inhibition
COc1ccc([N+](=O)[O-])c(C2Oc3ccccc3C(=O)C2(Cl)[N+](=O)[O-])c1 (stereo not given) | inactive
CC1([N+](=O)[O-])C(=O)c2ccccc2OC1c1ccccc1[N+](=O)[O-] (stereo not given) | inactive
O=C1c2ccccc2OC(c2ccccc2[N+](=O)[O-])C1(Cl)[N+](=O)[O-] (stereo not given) | inactive
O=C1c2ccccc2OC(c2ccccc2)C1(Br)[N+](=O)[O-] (stereo not given) | inactive
O=C1c2ccccc2O[C@H](c2ccccc2F)[C@@]1(Br)[N+](=O)[O-] (racemic) | inactive
O=C1c2ccccc2OC(c2ccccc2[N+](=O)[O-])C1(I)[N+](=O)[O-] (racemic) | inactive
COc1ccc([N+](=O)[O-])c([C@H]2Oc3ccccc3C(=O)[C@]2(I)[N+](=O)[O-])c1 (racemic) | inactive

Biological target: DNA (cytosine-5)-methyltransferase 3B (Homo sapiens) (UniProt Q9UBC3)
Assay: Inhibition of human DNMT3B in human KG-1 cells expressing cmv-firefly luciferase assessed as increase in luminescence incubated for 24 hrs by luciferase reporter gene assay relative to control
Assay type: cell-based
Settings: dose 3.2-10 µM
In short: (§1)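 KG-1 cells stably carrying firefly luciferase under a 50% methylated CMV promoter were seeded at 20 000 cells/well. They were exposed to compound (3.2–10 µM range) or DMSO for 24 h, then luciferase was quantified by One-Glo luminescence. Result is fold induction over DMSO control. Mean of three experiments with standard error.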

Compound | Activity
COc1ccc([N+](=O)[O-])c([C@H]2Oc3ccccc3C(=O)[C@]2(Br)[N+](=O)[O-])c1 (racemic) | Dose-dependent effect
COc1ccc([N+](=O)[O-])c([C@H]2Oc3ccccc3C(=O)[C@@]2(Br)[N+](=O)[O-])c1 (racemic) | Dose-dependent effect
O=C1c2ccccc2O[C@H](c2ccccc2[N+](=O)[O-])[C@@]1(Br)[N+](=O)[O-] (racemic) | Dose-dependent effect
O=C1c2ccccc2O[C@H](c2ccccc2[N+](=O)[O-])[C@]1(Br)[N+](=O)[O-] (racemic) | Dose-dependent effect

Biological target: DNA (cytosine-5)-methyltransferase 3B (Homo sapiens) (UniProt Q9UBC3)
Assay: Inhibition of human DNMT3B in human KG-1 cells expressing cmv-firefly luciferase assessed as increase in luminescence at 5 uM incubated for 24 hrs by luciferase reporter gene assay relative to control
Assay type: cell-based
Settings: not given
In short: as §1

Compound | fold change (FC)
O=C1c2ccccc2OC(c2ccccc2[N+](=O)[O-])C1(Cl)[N+](=O)[O-] (stereo not given) | 2
O=C1c2ccccc2O[C@H](c2ccccc2[N+](=O)[O-])[C@@]1(Br)[N+](=O)[O-] (racemic) | 6.1
O=C1c2ccccc2O[C@H](c2ccccc2[N+](=O)[O-])[C@]1(Br)[N+](=O)[O-] (racemic) | 8.8
